Assay results taken from ChEMBL document CHEMBL5252633, “Quinazolinone-1,2,3-triazole-acetamide conjugates as potent α-glucosidase inhibitors: synthesis, enzyme inhibition, kinetic analysis, and molecular docking study” (RSC Med Chem, 2023).
Calls of active or inactive are those of the source. The rule behind the calls is not given here.

Tests used:
[1] = biological target: T1, Alpha-glucosidase (Saccharomyces cerevisiae S288c, UniProt P53341+P38158+P07265); assay: Inhibition of Saccharomyces cerevisiae alpha-glucosidase using p-nitrophenyl-alpha D-glucopyranoside as substrate preincubated for 15 mins followed by substrate addition and measured after 20 mins by spectrophotometer assay; format: protein assay
[2] = biological target: T1, Alpha-glucosidase; assay: Inhibition of Saccharomyces cerevisiae alpha-glucosidase assessed as inhibition constant using p-nitrophenyl-alpha D-glucopyranoside as substrate preincubated for 15 mins followed by substrate addition and measured after 20 mins by Lineweaver-burk plot analysis; format: protein assay
[3] = biological target: Maltase-glucoamylase (Homo sapiens) (UniProt O43451); assay: Inhibition of alpha-glucosidase (unknown origin) assessed as increase in Km using p-nitrophenyl-alpha D-glucopyranoside as substrate by Lineweaver-Burk plot analysis
Summary of the method: (§1)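 Initial rates were measured with p-nitrophenyl α-D-glucopyranoside at 1–16 mM and inhibitor at 0, 1.2, 2.4 and 4.8 μM. Lineweaver–Burk plots (1/V against 1/[S]) at each inhibitor level gave Km and Vmax. Ki was estimated from a plot of Km against inhibitor concentration.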

[4] = biological target: Maltase-glucoamylase (Homo sapiens) (UniProt O43451); assay: Inhibition of alpha-glucosidase (unknown origin) assessed as change in Vmax using p-nitrophenyl-alpha D-glucopyranoside as substrate by Lineweaver-Burk plot analysis; summary of the method: as §1
[5] = biological target: T2, Pancreatic triacylglycerol lipase (Homo sapiens, UniProt P16233); assay: Inhibition of pancreatic lipase (unknown origin)
T2 sequence (P16233 whole entry): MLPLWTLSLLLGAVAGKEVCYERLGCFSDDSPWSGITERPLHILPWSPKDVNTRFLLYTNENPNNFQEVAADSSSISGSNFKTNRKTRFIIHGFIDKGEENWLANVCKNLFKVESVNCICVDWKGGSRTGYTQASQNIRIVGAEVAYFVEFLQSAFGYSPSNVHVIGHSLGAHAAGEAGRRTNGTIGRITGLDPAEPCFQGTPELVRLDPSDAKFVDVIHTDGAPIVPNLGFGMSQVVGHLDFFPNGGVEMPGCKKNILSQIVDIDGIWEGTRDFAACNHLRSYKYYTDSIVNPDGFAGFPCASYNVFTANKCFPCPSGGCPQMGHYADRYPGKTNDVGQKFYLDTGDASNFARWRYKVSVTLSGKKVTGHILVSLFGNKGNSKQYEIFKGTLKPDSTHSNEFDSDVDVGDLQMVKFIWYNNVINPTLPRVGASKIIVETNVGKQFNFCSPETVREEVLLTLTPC

Sequence of Maltase-glucoamylase (Homo sapiens) (O43451 whole entry, looked up): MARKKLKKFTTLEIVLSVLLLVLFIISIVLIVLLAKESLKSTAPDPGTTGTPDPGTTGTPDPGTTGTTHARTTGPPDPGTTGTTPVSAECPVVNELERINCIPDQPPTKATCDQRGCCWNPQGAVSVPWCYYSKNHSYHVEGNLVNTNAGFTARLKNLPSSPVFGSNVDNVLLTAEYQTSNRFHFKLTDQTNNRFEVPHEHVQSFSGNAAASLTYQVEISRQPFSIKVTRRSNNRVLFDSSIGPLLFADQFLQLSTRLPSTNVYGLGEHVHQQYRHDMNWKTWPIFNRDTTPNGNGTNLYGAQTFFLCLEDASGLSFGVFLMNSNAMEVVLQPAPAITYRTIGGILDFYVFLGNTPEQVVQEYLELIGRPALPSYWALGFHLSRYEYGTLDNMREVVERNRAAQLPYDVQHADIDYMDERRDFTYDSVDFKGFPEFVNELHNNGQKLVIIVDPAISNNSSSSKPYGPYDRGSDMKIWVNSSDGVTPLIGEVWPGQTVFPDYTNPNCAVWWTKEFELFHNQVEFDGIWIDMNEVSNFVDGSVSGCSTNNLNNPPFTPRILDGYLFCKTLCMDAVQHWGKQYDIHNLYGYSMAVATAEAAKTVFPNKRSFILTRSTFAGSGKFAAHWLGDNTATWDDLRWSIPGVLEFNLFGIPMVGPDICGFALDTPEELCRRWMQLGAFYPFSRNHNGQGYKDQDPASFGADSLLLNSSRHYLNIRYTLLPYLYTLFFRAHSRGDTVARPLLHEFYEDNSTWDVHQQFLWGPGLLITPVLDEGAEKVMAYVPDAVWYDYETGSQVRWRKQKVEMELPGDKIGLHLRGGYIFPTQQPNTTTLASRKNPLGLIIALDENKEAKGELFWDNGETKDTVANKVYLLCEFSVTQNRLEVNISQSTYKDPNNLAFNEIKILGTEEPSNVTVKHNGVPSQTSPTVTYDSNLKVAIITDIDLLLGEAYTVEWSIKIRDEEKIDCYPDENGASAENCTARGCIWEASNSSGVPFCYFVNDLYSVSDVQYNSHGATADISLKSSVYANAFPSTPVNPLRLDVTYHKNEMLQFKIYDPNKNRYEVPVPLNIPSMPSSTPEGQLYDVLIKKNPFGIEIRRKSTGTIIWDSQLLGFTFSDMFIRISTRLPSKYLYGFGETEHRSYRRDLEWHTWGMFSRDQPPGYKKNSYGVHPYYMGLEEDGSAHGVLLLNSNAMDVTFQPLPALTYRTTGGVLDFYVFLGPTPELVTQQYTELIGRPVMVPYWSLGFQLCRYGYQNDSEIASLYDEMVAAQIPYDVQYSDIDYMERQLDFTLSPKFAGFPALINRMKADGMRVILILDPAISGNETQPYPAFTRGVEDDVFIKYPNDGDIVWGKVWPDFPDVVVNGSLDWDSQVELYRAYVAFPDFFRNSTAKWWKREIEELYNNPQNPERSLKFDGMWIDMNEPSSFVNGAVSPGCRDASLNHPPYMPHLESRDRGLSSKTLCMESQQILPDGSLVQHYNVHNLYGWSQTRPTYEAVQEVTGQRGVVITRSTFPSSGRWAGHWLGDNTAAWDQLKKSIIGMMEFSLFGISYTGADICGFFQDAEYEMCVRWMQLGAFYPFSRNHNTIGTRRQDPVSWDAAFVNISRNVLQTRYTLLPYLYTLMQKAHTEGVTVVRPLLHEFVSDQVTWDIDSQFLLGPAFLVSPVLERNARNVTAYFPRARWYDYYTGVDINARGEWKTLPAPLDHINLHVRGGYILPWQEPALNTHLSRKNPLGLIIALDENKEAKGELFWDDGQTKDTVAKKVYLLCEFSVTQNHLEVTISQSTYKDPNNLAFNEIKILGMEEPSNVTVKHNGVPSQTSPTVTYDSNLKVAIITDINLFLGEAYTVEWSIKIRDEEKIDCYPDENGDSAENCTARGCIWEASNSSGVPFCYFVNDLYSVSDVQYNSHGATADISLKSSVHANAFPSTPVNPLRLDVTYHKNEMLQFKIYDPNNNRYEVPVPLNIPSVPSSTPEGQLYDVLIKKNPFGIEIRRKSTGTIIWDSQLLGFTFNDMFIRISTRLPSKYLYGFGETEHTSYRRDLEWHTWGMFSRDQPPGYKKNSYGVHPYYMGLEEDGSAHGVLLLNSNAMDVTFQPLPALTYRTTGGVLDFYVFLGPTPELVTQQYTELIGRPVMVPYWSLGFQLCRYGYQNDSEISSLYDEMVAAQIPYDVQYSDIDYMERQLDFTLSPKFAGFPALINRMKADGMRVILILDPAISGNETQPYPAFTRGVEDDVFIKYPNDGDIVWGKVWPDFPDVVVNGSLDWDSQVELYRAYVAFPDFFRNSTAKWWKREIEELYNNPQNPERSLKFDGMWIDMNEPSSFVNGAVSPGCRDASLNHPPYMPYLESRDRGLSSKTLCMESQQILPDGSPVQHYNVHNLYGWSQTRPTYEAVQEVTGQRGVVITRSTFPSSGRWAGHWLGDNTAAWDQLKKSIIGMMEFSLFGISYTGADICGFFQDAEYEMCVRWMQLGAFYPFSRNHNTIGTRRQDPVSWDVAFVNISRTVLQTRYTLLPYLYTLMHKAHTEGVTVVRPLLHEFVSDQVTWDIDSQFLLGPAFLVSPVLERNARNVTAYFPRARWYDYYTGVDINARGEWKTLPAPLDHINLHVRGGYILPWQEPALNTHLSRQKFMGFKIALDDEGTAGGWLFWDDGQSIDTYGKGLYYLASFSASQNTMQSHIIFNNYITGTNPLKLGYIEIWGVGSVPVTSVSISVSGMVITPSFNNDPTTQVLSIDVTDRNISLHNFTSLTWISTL

## O=C(Cn1c(-c2ccc(Cl)cc2)nc2ccccc2c1=O)N/N=C\c1cn(-c2ccccc2)nc1-c1ccc(Br)cc1
[1]
  IC50: 60.5 µM
[2]
  Ki: 56 µM

## Cc1ccc(NC(=O)Cn2cc(COc3ccc(C4Nc5ccccc5C(=O)N4Nc4ccccc4)cc3)nn2)c(C)c1 (stereo not given)
[3]
  inhibition: Active
[4]
  inhibition: inactive

## O=C(Cn1c(Cc2ccc(Br)cc2)nc2ccccc2c1=O)NNC(=O)c1cc2ccccc2oc1=O
[5]
  IC50: 2.8 µM
